Shown are actives, neighbours in structure and some others; about 2.6% of the full set was active somewhere.
E-selectin induc: E-selectin induction on HUVECs; HUVEC E-selectin immunofluorescence imaging; normalized: neutral wells 0, TNF-alpha wells 100; activation, % at 7.58 µM; hit rate 0.37% among 260,000;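 active = mean E-selectin-positive cell signal at least 10% of the positive control, reached in at least 60% of replicates, without over 20% cell loss; inconclusive = no rule given, readout overlaps actives, possibly toxicity-flagged; inactive = the rest, including those meeting only one limit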
Target sequence (P16581 whole entry, looked up): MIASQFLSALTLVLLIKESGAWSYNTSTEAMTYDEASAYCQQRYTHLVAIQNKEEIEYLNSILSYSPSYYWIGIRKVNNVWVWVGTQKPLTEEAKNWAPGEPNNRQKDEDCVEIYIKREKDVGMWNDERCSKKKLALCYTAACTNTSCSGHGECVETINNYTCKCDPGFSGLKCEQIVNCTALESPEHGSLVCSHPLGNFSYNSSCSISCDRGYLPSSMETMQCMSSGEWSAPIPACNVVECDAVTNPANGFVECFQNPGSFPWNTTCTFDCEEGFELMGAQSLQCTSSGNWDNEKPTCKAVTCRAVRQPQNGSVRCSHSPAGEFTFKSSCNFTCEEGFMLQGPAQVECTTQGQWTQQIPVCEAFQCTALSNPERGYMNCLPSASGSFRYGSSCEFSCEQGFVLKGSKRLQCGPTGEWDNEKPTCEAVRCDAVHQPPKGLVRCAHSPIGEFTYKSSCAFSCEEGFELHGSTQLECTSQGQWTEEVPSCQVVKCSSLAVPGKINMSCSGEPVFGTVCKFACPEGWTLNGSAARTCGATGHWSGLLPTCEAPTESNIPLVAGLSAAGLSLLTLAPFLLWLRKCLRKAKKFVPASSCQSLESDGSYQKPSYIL
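Read-out: % PE-positive cells | Test system: HUVEC | Doses: One compound dose added by pin transfer | Buffer or medium: EGM-2 over gelatin coat | Signal: Immunofluorescence imaging | Benchmarks: TNF-alpha, DMSO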
AF4-AF9 inh: inhibitors of human MLL-AF4/AF9 interaction; inhibition, % at 10 µM; AlphaScreen, biotin-AF4 peptide binding to FLAG-AF9; hit rate 0.47% among 350,000; P42568;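 active = every replicate reaching a set inhibition limit, whatever the replicate mean, cut at about 25% in these data; inconclusive = mean inhibition reaches that limit but some replicates miss it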;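 note: 0% = plate neutral control median and 100% = total signal loss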
rRNA inh HTS: inhibitors of bacterial rRNA selective over humanized ribosomes | AID 720706 | GFP signal change (wild-type ribosome), % (no concentration beside the values) | E. coli WT GFP vs humanized-ribosome RFP mutants, fluorescence, 24 h; hits give low values; DMSO median 0, no signal -100 | hit rate 1.6% among 350,000;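 active = significant combined selectivity score with lowered wild-type GFP, culture density cut under 30%, mutant RFP and density less affected; inactive = any of these conditions unmet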
RAD54 inh: blocks human RAD54 Holliday junction branch migration; Q92698; FAM/BHQ fluorescence; AID 602329; hit rate 0.14% among 360,000; inhibition, % at 10.4 µM;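 active = mean normalized replicate activity at least 40 and at least half of replicates scoring 40 or more; inconclusive = only one of the two criteria met; inactive = mean below 40 and under half of replicates reaching 40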;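 note: 0% = median of neutral control wells and 100% = median of positive control wells; inhibitors cause a drop in the FAM fluorescence signal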
GSIS activator: primary screen for activators of insulin secretion dependent on glucose, INS-1E cells, GLuc reporter luminescence; INS-1E GLuc reporter insulin secretion, 2-3 h; activation, % at 16.6 µM; hit rate 0.61% among 370,000; AID 743287;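 active = lowest replicate activation of at least 40%, so every replicate reaches that level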;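 note: 0% = median of neutral control wells and 100% = median of IBMX positive control wells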
RAD52 anneal inh: blocks human RAD52 DNA annealing; P43351; recombinant RAD52 DNA annealing, FRET fluorescence; inhibition, % at 18.7 µM; hit rate 0.46% among 360,000; AID 651710;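 active = every replicate showing at least 50% inhibition; inconclusive = mean inhibition at least 50% but not in every replicate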
HepG2 tox: kills or reduces viability of HepG2 cells; shares compounds with rRNA inh HTS; ATP luminescence, 72 h; activity change, negative = cytotoxicity, unspecified at 26 µM; 30 tested, under 10 active; AID 743480;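 active = compounds whose fitted half-maximal signal-loss concentration is at most twice their highest valid dose; inconclusive = flat curve with 30 to 70% signal loss, or poor fit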
AID977621: growth inhibition of wild-type GFP E. coli, dose response, H69 mutant RFP, cherry-pick; shares compounds with rRNA inh HTS; activity change, negative = inhibition at 50 µM; 1,900 tested, under 10 active; AID 977621; E. coli wild-type GFP strain growth, fluorescence, 24 h;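 active = Wild-type ribosome reporter drop at least double the humanized mutant ribosome reporter drop, growth loss under a set limit; inconclusive = no clear call, values can overlap the other calls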;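 note: wild-type GFP and H69 mutant RFP strains grown together 50/50 in each well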
AID977628: growth of wild-type and h24-humanized E. coli strains – h24 mutant RFP vs wild-type GFP, cherry-pick, dose response. activity change, negative = inhibition at 50 µM. E. coli WT GFP strain growth, fluorescence, 24 h. shares compounds with rRNA inh HTS. 1,900 tested, under 10 active;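 active = compound lowering the normal-ribosome reporter at least twice as much as the humanized-ribosome reporter, growth loss under a set limit; inconclusive = no clear call, values can overlap the other calls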;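 note: wild-type GFP and h24 humanized RFP strains co-cultured 1 to 1 per well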
Starred values were filed as active, the others as inactive.

Screening Cc1noc(C)c1NC(=O)Nc1ccc2c(c1)C(=O)N([C@@H](C)CO)C[C@H](C)[C@H](CN(C)C(=O)Nc1ccc3c(c1)OCO3)OCCCC[C@H](C)O2 returned E-selectin induc 0, AF4-AF9 inh 2, rRNA inh HTS 2, RAD54 inh -1, GSIS activator 0, RAD52 anneal inh -4 and AID977628 inconclusive.
CCS(=O)(=O)N1CCN(c2ccnc3cc(Cl)ccc23)CC1 was read as E-selectin induc 6, AF4-AF9 inh inconclusive, rRNA inh HTS -21*, RAD54 inh -4, GSIS activator 26, RAD52 anneal inh 5 and AID977621 -4.3.
C[C@@H]1CN([C@H](C)CO)C(=O)c2cccc(NC(=O)c3ccc(-c4nccs4)cc3)c2O[C@@H]1CN(C)Cc1ccc(Cl)c(Cl)c1 was read as E-selectin induc -2, AF4-AF9 inh 3, rRNA inh HTS -5, RAD54 inh -2, GSIS activator -8 and RAD52 anneal inh 4.
Screening C[C@@H]1CN([C@H](C)CO)C(=O)c2cc(-c3ccccc3F)cnc2O[C@H]1CN(C)Cc1ccc(F)cc1 returned E-selectin induc 0, AF4-AF9 inh -1, rRNA inh HTS 1, RAD54 inh -5, GSIS activator -4 and RAD52 anneal inh 1.
For Cc1cccc(NC(=S)N2CCN(C(=O)c3ccco3)CC2)c1C the results were E-selectin induc 0, AF4-AF9 inh -1, rRNA inh HTS -13, RAD54 inh 10, GSIS activator 27 and RAD52 anneal inh -7.
C[C@@H]1CN([C@@H](C)CO)C(=O)c2cc(NC(=O)Nc3ccc4c(c3)OCO4)ccc2O[C@@H]1CN(C)Cc1ccc(-c2ccccc2)cc1 was read as E-selectin induc -5, AF4-AF9 inh 5, rRNA inh HTS -1, RAD54 inh 8, GSIS activator -24 and RAD52 anneal inh 39.
`COC(=O)c1ccc(CCc2cc(O)c(Br)cc2O)cc1` gave E-selectin induc 0, AF4-AF9 inh -3, rRNA inh HTS -19*, RAD52 anneal inh -53, AID977621 -9.5 and AID977628 -3.5.
Screening Cc1occc1-c1nnc(SCC(=O)Nc2nc(-c3ccccc3)cs2)o1 returned AF4-AF9 inh 10, rRNA inh HTS -24*, RAD54 inh -9, GSIS activator -6, RAD52 anneal inh -10, AID977621 inconclusive and AID977628 -7.2.
`Cc1ccc(CSCC(=O)N(C)CC(=O)Nc2c(Cl)cccc2Cl)cc1` gave AF4-AF9 inh 6, rRNA inh HTS 0, RAD54 inh -12, GSIS activator -9 and RAD52 anneal inh -4.
For COc1ccccc1OCCNC(=O)c1ccccc1C the results were RAD54 inh 3.
For O=C(Nc1ccc(C(=O)Nc2ccccc2Cl)cc1)c1cccnc1 the results were AF4-AF9 inh -1, rRNA inh HTS -20*, RAD54 inh 4, GSIS activator 21, RAD52 anneal inh -17, AID977621 -1.8 and AID977628 -11.
`Cc1ccccc1-n1c(=O)n(Cc2ccc(C(=O)O)cc2)c(=O)c2[nH]cnc21` gave E-selectin induc 0, AF4-AF9 inh -1, rRNA inh HTS 15, RAD54 inh -7, GSIS activator 6 and RAD52 anneal inh -6.
CO[C@H]1CN(C)C(=O)c2cc(NC(=O)c3cc(C)on3)ccc2OC[C@H](C)N(CC2CC2)C[C@@H]1C was read as E-selectin induc 0, AF4-AF9 inh -2, rRNA inh HTS -1, RAD54 inh 5, GSIS activator -7 and RAD52 anneal inh 2.
Screening Cc1noc(C)c1S(=O)(=O)N(C)C[C@@H]1OCCCC[C@@H](C)Oc2ccc(NS(=O)(=O)c3ccc(Cl)cc3)cc2C(=O)N([C@H](C)CO)C[C@H]1C returned E-selectin induc 0, AF4-AF9 inh 4, rRNA inh HTS 0, RAD54 inh -13, GSIS activator 0 and RAD52 anneal inh -11.
For O=C(Cc1ccccn1)NCC[C@@H]1CC[C@H](NS(=O)(=O)c2ccc(F)cc2)[C@@H](CO)O1 the results were E-selectin induc 0, AF4-AF9 inh -3, rRNA inh HTS 1, RAD54 inh -9, GSIS activator 13 and RAD52 anneal inh -20.
`COc1ccc(C2CC(=O)Oc3cc(C)cc(C)c32)cc1` (stereo unspecified) gave AF4-AF9 inh 3, rRNA inh HTS -24*, RAD54 inh -14, GSIS activator -8, RAD52 anneal inh -19, AID977621 3.9 and AID977628 -5.4.
Screening CC(=O)Nc1ccc(OCC(=O)N2CCC(Cc3ccccc3)CC2)cc1 returned E-selectin induc 1, AF4-AF9 inh 2, rRNA inh HTS -20*, GSIS activator 6, RAD52 anneal inh 4 and AID977621 -26.
Screening COc1cccc(NC(=O)N[C@@H]2C=C[C@H](CC(=O)Nc3ccccc3)O[C@H]2CO)c1 returned E-selectin induc 0, AF4-AF9 inh 0, rRNA inh HTS -1, RAD54 inh 3, GSIS activator -5 and RAD52 anneal inh -6.
Cc1cccc(CCNC(=O)c2oc3c(C)c(C)ccc3c2C)n1 was read as E-selectin induc 0, AF4-AF9 inh 1, rRNA inh HTS -23, RAD54 inh 0, GSIS activator 16 and RAD52 anneal inh 6.
For COc1ccccc1C1CCN(Cc2cccc([N+](=O)[O-])c2)CC1 the results were rRNA inh HTS -24*, GSIS activator 7, RAD52 anneal inh -3 and AID977628 inconclusive.

Source: PubChem BioAssay
